Laboratory results reported in publication PMC7080047 (Medicinal Chemistry Research, 2014).

Experiments:
[1] = test system: NO production in chicken macrophages; details: ref Sung et al., 1994; cited from earlier work
[2] = test system: immune-activated NO production by mouse peritoneal cells; experiment: in vitro nitric oxide; assay type: cell-based; details: for IC50: read-out: NO-inhibitory IC 50, LPS/IFN-γ stimulated mouse peritoneal cells, 24 h; for concentration at which NO-suppressive effects were already apparent: dose-response, Fig. 2
Procedure, shortened: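 Peritoneal lavage cells (8 mL saline) pooled from 4–10 female C57BL/6 mice, 8–10 weeks old, seeded at 2 × 10^6 cells/mL in RPMI-1640 with 10% FBS, 37 °C, 5% CO2. Test compound (DMSO stock diluted in medium; DMSO control) added for 24 h with IFN-γ 0.5 ng/mL plus E. coli LPS 0.1 ng/mL, duplicates. Supernatant nitrite measured by Griess reagent at A540 against a nitrite standard curve, expressed as % of control.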

HSV-2 = experiment: antiviral activity, HSV-2 in HeLa cells; assay type: cell-based; details: Human alphaherpesvirus 2, HeLa, read-out: antiviral EC50
Punta Toro virus = experiment: antiviral activity, Punta Toro virus in MDCK cells; assay type: cell-based; details: read-out: antiviral EC50
vaccinia virus = experiment: antiviral activity, vaccinia virus in HeLa cells; assay type: cell-based; details: Orthopoxvirus vaccinia, read-out: antiviral EC50
[3] = test system: viruses such as members of the Herpes, Picorna, and Pox groups; details: ref Marcialis et al., 1973, 1974, La Colla et al., 1975; cited from earlier work
[4] = test system: vesicular stomatitis virus (VSV); experiment: microbe, parasite or virus in culture; assay type: cell-based; details: HeLa, read-out: antiviral EC50
Feline herpes virus = experiment: antiviral activity, Feline herpes virus in CRFK cells; assay type: cell-based; details: read-out: antiviral EC50
HIV-2 = experiment: antiviral activity, HIV-2 in CEM cells; assay type: cell-based; details: Human immunodeficiency virus 2, CCRF-CEM, read-out: antiviral EC50
Reovirus-1 = experiment: antiviral activity, Reovirus-1 in MDCK cells; assay type: cell-based; details: read-out: antiviral EC50
HSV-1 = experiment: antiviral activity, HSV-1 in HeLa cells; assay type: cell-based; details: Human alphaherpesvirus 1, HeLa, read-out: antiviral EC50
[5] = test system: respiratory syncytial virus (RSV); experiment: antiviral activity, respiratory syncytial virus in HeLa cells; assay type: cell-based; details: human respiratory syncytial virus, read-out: antiviral EC50
Parainfluenza 3-virus = experiment: antiviral activity, Parainfluenza 3-virus in MDCK cells; assay type: cell-based; details: read-out: antiviral EC50
HIV-1 = experiment: antiviral activity, HIV-1 in CEM cells; assay type: cell-based; details: Human immunodeficiency virus 1, CCRF-CEM, read-out: antiviral EC50

Nc1cc(O)nc(N)n1 [2,4-diamino-6-hydroxypyrimidine]
effect on NO production (in words) [1]: suppresses NO production

N=C(N)NN [Aminoguanidine, aminoguanidine, reference compound]
IC50 [2]: 77.8 µM

Nc1nc(Cl)cc(Cl)n1 [Compound B1, 2-amino-4,6-dichloropyrimidine]
EC50 (HSV-2): > 100 µg/mL
EC50 (Punta Toro virus): > 100 µg/mL
EC50 (vaccinia virus): > 100 µg/mL
concentration required for antiviral activities described in the literature [3]: ~100 µg/mL
EC50 [4]: > 100 µg/mL
EC50 (Feline herpes virus): > 100 µg/mL
EC50 (HIV-2): > 100 µg/mL
EC50 (Reovirus-1): > 100 µg/mL
EC50 (HSV-1): > 100 µg/mL
EC50 [5]: > 100 µg/mL
EC50 (Parainfluenza 3-virus): > 100 µg/mL
EC50 (HIV-1): > 100 µg/mL

C#CCc1c(Cl)nc(N)nc1Cl [Compound B6, 4,6-Dichloro-5-(prop-2-yn-1-yl)pyrimidin-2-amine]
concentration at which NO-suppressive effects were already apparent [2]: 2.5 µM

Nc1nc(Cl)c(F)c(Cl)n1 [Compound B12, 5-fluoro-2-amino-4,6-dichloropyrimidine]
concentration at which NO-suppressive effects were already apparent [2]: 2.5 µM
effect on immune-activated NO production (in words) ([2]; mouse peritoneal cells): nearly completely suppressed the production of NO

N-(3-aminomethyl)-benzylacetamide [1,400 W, reference compound]
IC50 [2]: 3.87 µM
